Measured values: ChEMBL document CHEMBL3734708, “Synthesis, cytotoxicity and antiviral evaluation of new series of imidazo[4,5-g]quinoline and pyrido[2,3-g]quinoxalinone derivatives” (Eur J Med Chem, 2015)

Test system: not listed separately
Assay: Cytotoxicity against human MT4 cells assessed as reduction in cell proliferation after 96 hrs by MTT assay
Type: cell-based
Conditions: not given
Method in brief: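 MT-4 cells in exponential growth seeded at 1 × 10^5 cells/mL in RPMI-1640 with 10% FBS and penicillin/streptomycin. Cultured with serial compound dilutions at 37 °C, 5% CO2. MTT viability after 96 h. CC50 by linear regression against untreated controls. Mean of three independent determinations.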

Cn1c(=O)c(-c2ccccc2)nc2c(Cl)c3ncccc3cc21 and N#CCn1c(=O)c(-c2ccccc2)nc2c(Cl)c3ncccc3cc21 cannot be ordered by CC50 at 96 h: over 100 µM for the first, over 100 µM for the second.

First: O=c1c(-c2ccccc2)nc2c(Cl)c3ncccc3cc2n1Cc1ccccc1
Second: O=[N+]([O-])c1ccc(COc2nc3cc4cccnc4c(Cl)c3nc2-c2ccccc2)cc1
The CC50 at 96 h of the first is lower: 88 µM for the first, over 100 µM for the second.

CC(C)c1nc2c(Cl)c3ncccc3cc2n(C)c1=O gave a CC50 at 96 h of over 100 µM.

Test system: Human immunodeficiency virus 1
Assay: Antiviral activity against HIV-1 3B infected in human MT4 cells assessed as protection against virus-induced cytopathic effect after 4 days by MTT assay
Type: functional, organism-based
Conditions: Human immunodeficiency virus 1, 3B, MT4, 96 h
Method in brief: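 MT-4 cells (1 × 10^4/well in RPMI) with or without serial compound dilutions, infected with HIV-1 at 100 CCID50 (m.o.i. 0.01). After 4 days at 37 °C, protection from cytopathogenicity read by MTT. EC50 by linear regression versus untreated controls; mean of three independent determinations.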

Cn1c(=O)c(-c2ccccc2)nc2c(Cl)c3ncccc3cc21 and N#CCn1c(=O)c(-c2ccccc2)nc2c(Cl)c3ncccc3cc21 cannot be ordered by EC50: over 100 µM for the first, over 100 µM for the second.

O=c1c(-c2ccccc2)nc2c(Cl)c3ncccc3cc2n1Cc1ccccc1 and O=[N+]([O-])c1ccc(COc2nc3cc4cccnc4c(Cl)c3nc2-c2ccccc2)cc1 cannot be ordered by EC50: over 88 µM for the first, over 100 µM for the second.

In the case of CC(C)c1nc2c(Cl)c3ncccc3cc2n(C)c1=O, the EC50 is reported as over 100 µM.

Test system: not listed separately
Assay: Cytotoxicity against MDBK cells assessed as reduction in cell viability after 72 hrs by MTT assay
Type: cell-based, Bos taurus
Conditions: cattle
Method in brief: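 MDBK cells seeded at 6 × 10^5 cells/mL in MEM-E with L-glutamine, 1 mM sodium pyruvate, kanamycin and 10% horse serum. Mock-infected cultures held with serial compound dilutions at 37 °C, 5% CO2. MTT viability read after 72 h. 50% cytotoxic concentration from linear regression as % of untreated controls. Three independent determinations.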

Cn1c(=O)c(-c2ccccc2)nc2c(Cl)c3ncccc3cc21 and N#CCn1c(=O)c(-c2ccccc2)nc2c(Cl)c3ncccc3cc21 cannot be ordered by CC50 at 72 h: over 100 µM for the first, over 100 µM for the second.

O=c1c(-c2ccccc2)nc2c(Cl)c3ncccc3cc2n1Cc1ccccc1 and O=[N+]([O-])c1ccc(COc2nc3cc4cccnc4c(Cl)c3nc2-c2ccccc2)cc1 cannot be ordered by CC50 at 72 h: over 100 µM for the first, over 100 µM for the second.

Work on CC(C)c1nc2c(Cl)c3ncccc3cc2n(C)c1=O yielded a CC50 at 72 h of over 100 µM.

Test system: Bovine viral diarrhea virus 1
Assay: Antiviral activity against BVDV NADL ATCC VR-534 infected in MDBK cells assessed as protection against virus-induced cytopathic effect after 3 or 4 days by MTT assay
Type: functional, organism-based
Conditions: Bovine viral diarrhea virus isolates and strains, NADL ATCC VR-534, MDBK
Method in brief: (§1)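 BHK-21 (YFV, Reo-1) or MDBK (BVDV) cells seeded at 5 × 10^4 or 3 × 10^4 cells/well and grown overnight to confluence. Monolayers infected at m.o.i. 0.01 in maintenance medium (MEM-Earle, 0.5% inactivated FBS). Serial compound dilutions added 2 h after infection; 37 °C for 3-4 days. Viability read by MTT. EC50 by linear regression versus untreated controls; mean of three determinations.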

Compared with Cn1c(=O)c(-c2ccccc2)nc2c(Cl)c3ncccc3cc21, N#CCn1c(=O)c(-c2ccccc2)nc2c(Cl)c3ncccc3cc21 is higher in EC50: 16 µM for the first, over 100 µM for the second. The first is the more potent here.

First: O=c1c(-c2ccccc2)nc2c(Cl)c3ncccc3cc2n1Cc1ccccc1
Second: O=[N+]([O-])c1ccc(COc2nc3cc4cccnc4c(Cl)c3nc2-c2ccccc2)cc1
The EC50 of the first is lower: 46 µM for the first, over 100 µM for the second.

With CC(C)c1nc2c(Cl)c3ncccc3cc2n(C)c1=O the EC50 was over 100 µM.

Test system: not listed separately
Assay: Cytotoxicity against BHK21 cells assessed as reduction in cell viability after 72 hrs by MTT assay
Type: cell-based, Mesocricetus auratus, BHK-21
Conditions: hamster
Method in brief: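 BHK cells seeded at 1 × 10^6 cells/mL in MEM-E with L-glutamine, 1 mM sodium pyruvate, kanamycin and 10% FBS. Mock-infected cells exposed to serial dilutions of compound at 37 °C, 5% CO2, run in parallel with the antiviral assays. Viability by MTT at 72 h. CC50 by linear regression vs untreated controls. Mean of three independent determinations.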

Cn1c(=O)c(-c2ccccc2)nc2c(Cl)c3ncccc3cc21 and N#CCn1c(=O)c(-c2ccccc2)nc2c(Cl)c3ncccc3cc21 cannot be ordered by CC50 at 72 h: over 100 µM for the first, over 100 µM for the second.

O=c1c(-c2ccccc2)nc2c(Cl)c3ncccc3cc2n1Cc1ccccc1 and O=[N+]([O-])c1ccc(COc2nc3cc4cccnc4c(Cl)c3nc2-c2ccccc2)cc1 cannot be ordered by CC50 at 72 h: over 100 µM for the first, over 100 µM for the second.

CC(C)c1nc2c(Cl)c3ncccc3cc2n(C)c1=O showed a CC50 at 72 h of over 100 µM.

Test system: Yellow fever virus
Assay: Antiviral activity against YFV 17-D vaccine (Stamaril Pasteur J07B01) infected in BHK21 cells assessed as protection against virus-induced cytopathic effect after 3 or 4 days by MTT assay
Type: functional, organism-based
Conditions: BHK-21
Method in brief: as §1

Cn1c(=O)c(-c2ccccc2)nc2c(Cl)c3ncccc3cc21 and N#CCn1c(=O)c(-c2ccccc2)nc2c(Cl)c3ncccc3cc21 cannot be ordered by EC50: over 100 µM for the first, over 100 µM for the second.

O=c1c(-c2ccccc2)nc2c(Cl)c3ncccc3cc2n1Cc1ccccc1 and O=[N+]([O-])c1ccc(COc2nc3cc4cccnc4c(Cl)c3nc2-c2ccccc2)cc1 cannot be ordered by EC50: over 100 µM for the first, over 100 µM for the second.

With CC(C)c1nc2c(Cl)c3ncccc3cc2n(C)c1=O the EC50 was over 100 µM.

Test system: Mammalian orthoreovirus 1
Assay: Antiviral activity against Reovirus 1 ATCC VR- 214 infected in BHK21 cells assessed as protection against virus-induced cytopathic effect after 3 or 4 days by MTT assay
Type: functional, cell-based
Conditions: Mammalian orthoreovirus 1, ATCC VR- 214, BHK-21
Method in brief: as §1

Cn1c(=O)c(-c2ccccc2)nc2c(Cl)c3ncccc3cc21 and N#CCn1c(=O)c(-c2ccccc2)nc2c(Cl)c3ncccc3cc21 cannot be ordered by EC50: over 100 µM for the first, over 100 µM for the second.

O=c1c(-c2ccccc2)nc2c(Cl)c3ncccc3cc2n1Cc1ccccc1 and O=[N+]([O-])c1ccc(COc2nc3cc4cccnc4c(Cl)c3nc2-c2ccccc2)cc1 cannot be ordered by EC50: over 100 µM for the first, over 100 µM for the second.

With CC(C)c1nc2c(Cl)c3ncccc3cc2n(C)c1=O the EC50 was over 100 µM.

Test system: not listed separately
Assay: Cytotoxicity against african green monkey Vero 76 cells assessed as reduction in cell viability after 48 to 96 hrs by MTT assay
Type: cell-based
Conditions: chlorocebus sabaeus
Method in brief: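 Vero-76 cells plated at 4 × 10^5 cells/mL in D-MEM with L-glutamine, kanamycin and 10% FBS. Incubated with serial dilutions of test compounds at 37 °C, 5% CO2 for 48-96 h. Viability by MTT. CC50 by linear regression relative to untreated cells. Mean of three independent runs.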

First: Cn1c(=O)c(-c2ccccc2)nc2c(Cl)c3ncccc3cc21
Second: N#CCn1c(=O)c(-c2ccccc2)nc2c(Cl)c3ncccc3cc21
The CC50 of the first is higher: over 100 µM for the first, 90 µM for the second.

Compared with O=c1c(-c2ccccc2)nc2c(Cl)c3ncccc3cc2n1Cc1ccccc1, O=[N+]([O-])c1ccc(COc2nc3cc4cccnc4c(Cl)c3nc2-c2ccccc2)cc1 is higher in CC50: 90 µM for the first, over 100 µM for the second.

In the case of CC(C)c1nc2c(Cl)c3ncccc3cc2n(C)c1=O, the CC50 is reported as over 100 µM.

Test system: Coxsackievirus B5
Assay: Antiviral activity against CVB-5 virus Faulkner ATCC VR-185 infected in african green monkey Vero-76 cells after 3 days by plaque reduction assay
Type: functional, organism-based
Conditions: Enterovirus B, Faulkner ATCC VR-185, Vero 76, 72 h

First: Cn1c(=O)c(-c2ccccc2)nc2c(Cl)c3ncccc3cc21
Second: N#CCn1c(=O)c(-c2ccccc2)nc2c(Cl)c3ncccc3cc21
The EC50 of the first is lower: 17 µM for the first, over 90 µM for the second.

O=c1c(-c2ccccc2)nc2c(Cl)c3ncccc3cc2n1Cc1ccccc1 and O=[N+]([O-])c1ccc(COc2nc3cc4cccnc4c(Cl)c3nc2-c2ccccc2)cc1 cannot be ordered by EC50: over 90 µM for the first, over 100 µM for the second.

For CC(C)c1nc2c(Cl)c3ncccc3cc2n(C)c1=O, the EC50 was over 100 µM.

Test system: Human poliovirus 1 strain Sabin
Assay: Antiviral activity against Human poliovirus 1 strain Sabin 1 virus infected in african green monkey Vero-76 cells after 2 days by plaque reduction assay
Type: functional, organism-based
Conditions: Enterovirus C, 1, Vero 76, 48 h

First: Cn1c(=O)c(-c2ccccc2)nc2c(Cl)c3ncccc3cc21
Second: N#CCn1c(=O)c(-c2ccccc2)nc2c(Cl)c3ncccc3cc21
The EC50 of the first is lower: 38 µM for the first, over 90 µM for the second.

O=c1c(-c2ccccc2)nc2c(Cl)c3ncccc3cc2n1Cc1ccccc1 and O=[N+]([O-])c1ccc(COc2nc3cc4cccnc4c(Cl)c3nc2-c2ccccc2)cc1 cannot be ordered by EC50: over 90 µM for the first, over 100 µM for the second.

For CC(C)c1nc2c(Cl)c3ncccc3cc2n(C)c1=O, the EC50 was over 100 µM.

Test system: Respiratory syncytial virus
Assay: Antiviral activity against RSVA2 ATCC VR-1540 infected in african green monkey Vero-76 cells after 5 days by plaque reduction assay
Type: functional, organism-based
Conditions: human respiratory syncytial virus, A2 ATCC VR-1540, Vero 76, 120 h

Cn1c(=O)c(-c2ccccc2)nc2c(Cl)c3ncccc3cc21 and N#CCn1c(=O)c(-c2ccccc2)nc2c(Cl)c3ncccc3cc21 cannot be ordered by EC50: over 100 µM for the first, over 90 µM for the second.

O=c1c(-c2ccccc2)nc2c(Cl)c3ncccc3cc2n1Cc1ccccc1 and O=[N+]([O-])c1ccc(COc2nc3cc4cccnc4c(Cl)c3nc2-c2ccccc2)cc1 cannot be ordered by EC50: over 90 µM for the first, over 100 µM for the second.

Compound CC(C)c1nc2c(Cl)c3ncccc3cc2n(C)c1=O has an EC50 of over 100 µM.

Test system: Vesicular stomatitis virus
Assay: Antiviral activity against VSV Indiana ATCC VR-158 infected in african green monkey Vero-76 cells after 2 days by plaque reduction assay
Type: functional, organism-based
Conditions: Indiana ATCC VR-158, Vero 76, 48 h

Cn1c(=O)c(-c2ccccc2)nc2c(Cl)c3ncccc3cc21 and N#CCn1c(=O)c(-c2ccccc2)nc2c(Cl)c3ncccc3cc21 cannot be ordered by EC50: over 100 µM for the first, over 90 µM for the second.

O=c1c(-c2ccccc2)nc2c(Cl)c3ncccc3cc2n1Cc1ccccc1 and O=[N+]([O-])c1ccc(COc2nc3cc4cccnc4c(Cl)c3nc2-c2ccccc2)cc1 cannot be ordered by EC50: over 90 µM for the first, over 100 µM for the second.

In the case of CC(C)c1nc2c(Cl)c3ncccc3cc2n(C)c1=O, the EC50 is reported as over 100 µM.

Test system: Vaccinia virus
Assay: Antiviral activity against VV Elstree ATCC VR-1549 infected in african green monkey Vero-76 cells after 3 days by plaque reduction assay
Type: functional, organism-based
Conditions: Orthopoxvirus vaccinia, Elstree ATCC VR-1549, Vero 76, 72 h

Cn1c(=O)c(-c2ccccc2)nc2c(Cl)c3ncccc3cc21 and N#CCn1c(=O)c(-c2ccccc2)nc2c(Cl)c3ncccc3cc21 cannot be ordered by EC50: over 100 µM for the first, over 90 µM for the second.

O=c1c(-c2ccccc2)nc2c(Cl)c3ncccc3cc2n1Cc1ccccc1 and O=[N+]([O-])c1ccc(COc2nc3cc4cccnc4c(Cl)c3nc2-c2ccccc2)cc1 cannot be ordered by EC50: over 90 µM for the first, over 100 µM for the second.

CC(C)c1nc2c(Cl)c3ncccc3cc2n(C)c1=O gave an EC50 of over 100 µM.

Test system: Human alphaherpesvirus 1
Assay: Antiviral activity against HSV-1 KOS ATCC VR- 1493 infected in african green monkey Vero-76 cells after 3 days by plaque reduction assay
Type: functional, organism-based
Conditions: Human alphaherpesvirus 1, KOS ATCC VR1493, Vero 76, 72 h

Cn1c(=O)c(-c2ccccc2)nc2c(Cl)c3ncccc3cc21 and N#CCn1c(=O)c(-c2ccccc2)nc2c(Cl)c3ncccc3cc21 cannot be ordered by EC50: over 100 µM for the first, over 90 µM for the second.

O=c1c(-c2ccccc2)nc2c(Cl)c3ncccc3cc2n1Cc1ccccc1 and O=[N+]([O-])c1ccc(COc2nc3cc4cccnc4c(Cl)c3nc2-c2ccccc2)cc1 cannot be ordered by EC50: over 100 µM for the first, over 100 µM for the second.

For CC(C)c1nc2c(Cl)c3ncccc3cc2n(C)c1=O, the EC50 was over 100 µM.
